How the values were obtained:
[1] = molecular target: Peptidyl-prolyl cis-trans isomerase FKBP1A (Rattus norvegicus, UniProt Q62658); assay: In vitro inhibition of rotamase activity of FK506 binding protein 12
Mus musculus [2] = assay: Concurrent % recovery of striatal dopaminergic innervation relative to MPTP-treated mice after subcutaneous administration at dose of 4 mg/kg.; assay type: functional, organism-based; design: dose 4 mg/kg
Outline: (§1)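 Mice lesioned with the dopaminergic neurotoxin MPTP, following an earlier-described protocol. The endpoint is striatal dopaminergic innervation. Drug is given either concurrently with MPTP or after the lesion. Values are expressed as % recovery relative to MPTP-lesioned animals that received no test drug.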

Mus musculus [3] = assay: Post-MPTP % recovery of striatal dopaminergic innervation relative to MPTP-treated mice after peroral administration at dose of 10 mg/kg; assay type: functional, organism-based; design: dose 10 mg/kg; outline: as §1

Peptidyl-prolyl cis-trans isomerase FKBP1A, sequence (Q62658 whole entry): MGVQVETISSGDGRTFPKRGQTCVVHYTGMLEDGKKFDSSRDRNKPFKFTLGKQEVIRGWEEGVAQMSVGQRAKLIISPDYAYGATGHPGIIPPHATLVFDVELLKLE

| SMILES | Ki [1] | Recovery (Mus musculus [2]) | Recovery (Mus musculus [3]) |
| --- | --- | --- | --- |
| CCC(C)(C)C(=O)C(=O)N1CCCC[C@H]1C(=O)CCCCc1ccccc1 | 790 nM |  |  |
| CC(C)(C)C(=O)C(=O)N1CCCC[C@H]1C(=O)CCCCCc1ccccc1 | 290 nM | 50% | 36% |
| CCC(C)(C)C(=O)C(=O)N1CCC[C@H]1C(=O)CCCCc1ccccc1 | 30 nM | 22.5% |  |
| CCC(C)(C)C(=O)C(=O)N1CCC[C@H]1C(=O)CCCCc1ccc(O)cc1 | 240 nM |  | 33.5% |
| CCC(C)(C)C(=O)C(=O)N1CCC[C@H]1C(=O)OCCCc1cccnc1 [GPI-1046] | 7.5 nM | 39% | 35% |
| CCCCC(=O)[C@@H]1CCCCN1C(=O)C(=O)C(C)(C)CC | 3400 nM |  |  |
| CCC(C)(C)C(=O)C(=O)N1CCC[C@H]1C(=O)CCCCc1c(F)c(F)c(C(F)(F)F)c(F)c1F | 130 nM | 7% | 27% |
| CCC(C)(C)C(=O)C(=O)N1CCC[C@H]1C(=O)CCCCc1cccnc1 |  | 38% | 34% |
| O=C(C(=O)N1CCC[C@H]1C(=O)CCCCc1ccccc1)c1ccccc1 | 10000 nM |  |  |
| CCC(C)(C)C(=O)C(=O)N1CCC[C@H]1C(=O)CCCC(c1ccc(F)cc1)c1ccc(F)cc1 | 460 nM | 41% | 54% |
| CCC(C)(C)C(=O)C(=O)N1CCCC[C@H]1C(=O)CCCCCc1ccccc1 | 3000 nM | 46.3% |  |
| CCC(C)(C)C(=O)C(=O)N1CCCC[C@H]1C(=O)CCCCCc1cccnc1 | 900 nM |  |  |
| O=C(C(=O)N1CCC[C@H]1C(=O)CCCCc1ccccc1)C1CCCCC1 | 310 nM | 37.6% | 62.2% |
| CCC(C)(C)C(=O)C(=O)N1CCCC[C@H]1C(=O)CCCc1ccccc1 | 10000 nM |  |  |
| CCCCC(=O)[C@@H]1CCCN1C(=O)C(=O)C(C)(C)CC | 2000 nM |  |  |
| CCC(C)(C)C(=O)C(=O)N1CCC[C@H]1C(=O)CCCCCc1ccccc1 | 3800 nM | 46% | 48% |
| CC(C)(C)C(=O)C(=O)N1CCC[C@H]1C(=O)CCCc1ccccc1 | 180 nM | 34% | 35% |

Source: ChEMBL document CHEMBL1135539, “Synthesis of ketone analogues of prolyl and pipecolyl ester FKBP12 ligands” (J Med Chem, 2002)
